Bioassay records (PubChem)
TNAP act hiacc: TNAP activators at high phosphate acceptor level, primary screen, biochemical, luminescence, uHTS; activation factor at 20 µM; 200,000 tested, under 10 active; purified TNAP, CDP-star luminescence, 1 M DEA, 30 min; stronger effect = higher value; 0 = EDTA background, 1 = DMSO-only activity; Alkaline phosphatase, tissue-nonspecific isozyme (Homo sapiens), P05186;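 active = activation factor at least 2 at 20 µM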
Target sequence (P05186 whole entry, looked up): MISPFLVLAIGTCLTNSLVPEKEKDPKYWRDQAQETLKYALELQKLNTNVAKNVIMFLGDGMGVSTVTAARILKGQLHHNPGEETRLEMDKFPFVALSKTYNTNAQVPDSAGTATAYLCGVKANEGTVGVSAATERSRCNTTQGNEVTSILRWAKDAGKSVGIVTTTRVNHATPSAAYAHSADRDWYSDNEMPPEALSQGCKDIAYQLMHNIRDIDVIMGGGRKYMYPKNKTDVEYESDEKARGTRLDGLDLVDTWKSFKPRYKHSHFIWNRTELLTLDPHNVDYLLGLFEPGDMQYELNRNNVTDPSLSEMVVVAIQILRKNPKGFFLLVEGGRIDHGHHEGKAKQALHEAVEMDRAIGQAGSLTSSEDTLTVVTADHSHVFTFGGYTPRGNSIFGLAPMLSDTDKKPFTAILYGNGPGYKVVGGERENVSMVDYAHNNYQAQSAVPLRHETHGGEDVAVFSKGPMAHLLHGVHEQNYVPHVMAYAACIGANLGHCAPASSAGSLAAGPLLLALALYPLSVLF
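Control set: EDTA negative control, DMSO positive control / Assay system: human TNAP / Quantity: TNAP 1/800 final / Evaluation: TNAP activation factor scaled between EDTA and DMSO control wells / Measured by: luminescent substrate turnover signal / Compound dosing: one dose, 20 µM / Times: 30 min enzyme reaction at room temperature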
TNAP inh no acc: human TNAP enzyme inhibitors, primary screen, biochemical, luminescent, no phosphate acceptor, uHTS; purified TNAP, CDP-star luminescence, 30 min; AID 1012, 2008; inhibition, % at 20 µM; hit rate 0.26% among 200,000; Alkaline phosphatase, tissue-nonspecific isozyme (Homo sapiens), P05186;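 active = tissue-nonspecific alkaline phosphatase inhibition above about 50% at 20 µM in the single-dose screen, limit read from the data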;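 note: 0% = DMSO negative control and 100% = EDTA positive control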
bCat KO growth: primary screen for growth suppressors in beta-catenin knockout HCT116 cells (colon tumor, human) | HCT116 beta-catenin knockout viability, CellTiter-Glo, 60 h; stronger effect = lower value | viability, % at 10 µM | hit rate 1.5% among 140,000 | AID 818, 2007;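 active = viability at or under a set limit, the compound median less 4 SD, cut at about 6% in these data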;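 note: 0% = Hyamine 1622 control at 20 µM and 100% = untreated cell control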
L major viab: Leishmania major promastigote growth inhibition, primary screen | Leishmania major promastigotes, resazurin fluorescence viability | inhibition, % at 10 µM | hit rate 9% among 200,000 | AID 1063, 2008; in the data active = inhibition above about 50%;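 note: promastigotes grown with compound for 44 hours at 28 °C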
HCT116 PTEN-null: growth suppression of PTEN-null HCT116, primary screen, cell-based, CellTiter-Glo; viability, % at 10 µM; AID 827, 2007; hit rate 1.2% among 140,000; HCT116 PTEN-null viability, 60 h; stronger effect = lower value;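 active = viability at or below a set limit, 4 SD under the median of all tested compounds, cut at about 3.7% in these data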;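 note: PTEN knockout HCT116 line with beta catenin targeted HCT116 as companion control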
TNAP inh hiacc: human TNAP enzyme inhibitors, primary screen, biochemical, luminescent, high phosphate acceptor level, uHTS; Alkaline phosphatase, tissue-nonspecific isozyme (Homo sapiens), P05186; purified TNAP, CDP-star luminescence, 1 M DEA; inhibition, % at 20 µM; hit rate 0.03% among 200,000; AID 1135, 2008;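 active = over 50% inhibition of tissue-nonspecific alkaline phosphatase at 20 µM in the single-dose screen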;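 note: plate controls were DMSO wells for no effect and EDTA-quenched wells as full inhibition for full effect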
* hit, by the source's call; · = no result given. This is a sample that favours compounds with a hit; in the whole collection about 9.6% have one here.

SMILES	TNAP act hiacc	TNAP inh no acc	bCat KO growth	L major viab	HCT116 PTEN-null	TNAP inh hiacc
COc1cccc(NC(=O)NC2CCN(Cc3nnnn3Cc3ccc(F)cc3)CC2)c1	1.1	-28	84	-10	95	-6
COCCn1nnnc1C(C(C)C)N(Cc1ccccc1)Cc1cc2cc(OC)ccc2[nH]c1=O (centres undefined)	1	-1	57	13	44	-5
O=C(Nc1cccc2ncccc12)c1ccc2c(c1)OCCO2	1	-9	92	-6	89	-1
CNc1nc(-c2ccc3c(c2)CCN3C(=O)c2ccccc2C)cs1	1.1	-11	·	8	·	-9
Cc1ccc(NC(=O)Cc2c[nH]c3ccccc23)cc1S(=O)(=O)N1CCCCCC1	1.1	-21	78	92*	77	-6
COc1ccc(CC(=O)Nc2nnc(C(C)C)s2)cc1OC	1	-3	·	4	·	4
OCCNc1ncnc2c1sc1nc(N3CCOCC3)c3c(c12)CCC3	1	0	·	17	·	2
CCOc1ccccc1N=C1SC(CC(=O)Nc2ccc(OC)cc2OC)C(=O)N1CCC1=CCCCC1 (centres undefined)	1.1	0	90	80*	73	-5
Cc1ccc(-n2c(C)cc(/C=N/NC(N)=S)c2C)cc1	1	-6	79	100*	71	0
O=C1C(Cl)=C(NCCN2CCCCC2)C(=O)c2ccccc21	0.9	4	·	99*	·	15
COc1ccc(C(=O)O/N=C(\N)c2ccncc2)cc1OC	1	-4	89	6	97	-2
CCOc1cc(CNCc2ccncc2)cc(Br)c1OCc1ccc(F)cc1	1	-2	88	93*	91	-1
Nc1c2c(nc3ccccc13)N(C1CCCCC1)CC2	1	-11	53	·	46	2
Cc1nc2ccccc2n1-c1nc(-c2ccco2)cc(C(F)(F)F)n1	1	-9	3.1*	-3	2.7*	-3
Cc1ccc(C(=O)Nc2cccc([N+](=O)[O-])c2)cc1S(=O)(=O)Nc1ccc(NC(=O)c2ccccc2)cc1	1	-2	61	62*	63	-4
Cc1nn(C)c(C)c1NC(=O)CSc1nc(-c2ccccc2Cl)nc2c1cnn2-c1ccccc1	1	-6	89	-1	74	1
CCN(CC)CC(=O)Nc1ccc2c(c1)Nc1ccccc1CC2	1	-4	31	52*	31	-4
COC(=O)c1cc(NC(=S)N2CCN(C(=O)C3CCCO3)CC2)cc(C(=O)OC)c1 (centres undefined)	1.1	-13	·	-5	·	-8
CN(C)c1ccc(/C=N/NC(=O)c2nonc2N)cc1[N+](=O)[O-]	0.9	10	·	-6	·	7
COc1ccc(C(=O)CCN2CCc3cc(OC)c(OC)cc3C2)cc1	1	-8	·	67*	·	-2
COc1ccc(NS(=O)(=O)c2ccc(N3CCOCC3)c(NC(=O)c3cccc(F)c3)c2)cc1	1	-6	32	13	27	-4
O=C1N(Cc2cccnc2)C[C@@H]2C[C@@H](c3ccc4nsnc4c3)N3CCC[C@@]123	1	-7	·	-2	·	-4
CC(=O)Nc1n[nH]c(-c2ccc(C)cc2)c1C	1.1	85*	·	1	·	-6
CCOC(=O)C1=C(N)n2c(s/c(=C\c3cccnc3)c2=O)=C(C(=O)OCC)C1c1cccnc1 (centres undefined)	1.1	-13	·	·	·	-9
CCCc1nc(NCc2ccncc2)c2nnn(Cc3ccccc3F)c2n1	1	-6	1.9*	57*	3.2*	-3
COc1ccc(/C(N)=N/OC(=O)c2cccc([N+](=O)[O-])c2)cc1	1	-7	98	0	91	0
Cn1c(CNC(=O)OC(C)(C)C)n[nH]c1=S	1	-5	·	-9	·	-3
O=C(NN=C(Cc1ccccc1)Cc1ccccc1)c1ccccc1F	1	-6	·	64*	·	-2
